The target in experiment [1] is Apoptosis regulator Bcl-2 (Homo sapiens, UniProt P10415). The experiment can be described thus: Displacement of FAM-Bid BH3 peptide from recombinant Bcl-2 (unknown origin) expressed in Escherichia coli BL21 after 10 mins by fluorescence polarization assay. A general note: In fluorescence polarisation assays a small probe gives low polarisation when free and higher when bound to something large.

Experiment [2] addresses Induced myeloid leukemia cell differentiation protein Mcl-1 (Homo sapiens, UniProt Q07820). Kind of experiment: Displacement of FAM-Bid BH3 peptide from recombinant Mcl-1 (unknown origin) expressed in Escherichia coli BL21 after 10 mins by fluorescence polarization assay. A digest of the protocol:
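Mcl-1 FP competition: 55 nM protein with 20 nM FAM-Bid BH3 peptide in 25 mM Tris pH 8.0, 150 mM NaCl, 2 min preincubation. Compounds added as serial dilutions from 10 mM DMSO stock, 10 min incubation, polarization measured. Tracer Kd 13 nM. Ki derived by Wang FP-assay equation.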

Drawing on ChEMBL document CHEMBL2434895, “Design and application of a rigid quinazolone scaffold based on two-face Bim α-helix mimicking” (Eur J Med Chem, 2013), this text covers Ki for eight compounds.

Induced myeloid leukemia cell differentiation protein Mcl-1, sequence (Q07820 whole entry): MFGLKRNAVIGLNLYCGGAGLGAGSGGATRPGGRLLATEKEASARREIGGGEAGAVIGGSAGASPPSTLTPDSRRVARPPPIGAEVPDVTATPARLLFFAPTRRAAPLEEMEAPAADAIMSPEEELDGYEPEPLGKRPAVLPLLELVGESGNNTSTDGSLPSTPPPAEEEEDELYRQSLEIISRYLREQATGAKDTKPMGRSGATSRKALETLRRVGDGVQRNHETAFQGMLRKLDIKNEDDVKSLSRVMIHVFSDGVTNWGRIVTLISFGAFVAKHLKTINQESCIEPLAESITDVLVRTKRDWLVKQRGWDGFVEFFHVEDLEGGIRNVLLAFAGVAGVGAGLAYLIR
Apoptosis regulator Bcl-2, sequence (P10415 whole entry): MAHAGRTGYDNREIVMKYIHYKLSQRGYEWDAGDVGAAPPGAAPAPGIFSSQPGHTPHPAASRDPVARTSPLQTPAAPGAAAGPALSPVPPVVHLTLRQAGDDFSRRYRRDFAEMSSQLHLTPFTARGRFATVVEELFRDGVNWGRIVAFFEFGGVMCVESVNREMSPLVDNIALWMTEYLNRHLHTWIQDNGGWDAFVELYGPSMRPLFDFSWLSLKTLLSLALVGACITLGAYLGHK

On to `Cc1ccc(O)c(Cn2c(-c3ccccc3)nc3c(O)c(O)c(O)cc3c2=O)c1`, for which the Ki (as a rule, the dissociation constant of the complex between target and ligand, obtained from inhibition or displacement) in experiment [1] was found to be 179 nM; in experiment [2], 123 nM.
For `O=c1[nH]cnc2c(O)c(O)c(O)cc12`, in that order: 9280 nM and 5980 nM.
Take `CC(C)c1ccc(O)c(Cn2c(-c3ccccc3)nc3c(O)c(O)c(O)cc3c2=O)c1`: the Ki amounted to 1110 nM in experiment [1] and 609 nM in experiment [2].
For `O=C(Nc1c(C(=O)NCCCc2ccccc2)cc(O)c(O)c1O)c1ccccc1`, in that order: 8040 nM and 3240 nM.
The corresponding values for `CCCCNC(=O)c1cc(O)c(O)c(O)c1NC(=O)c1ccccc1` are 1920 nM and 1980 nM.
For `O=C1c2ccccc2C(=O)c2c1cc(O)c(O)c2O`, in that order: 1320 nM and 1210 nM.
As for `O=C(Nc1c(C(=O)NCc2ccccc2)cc(O)c(O)c1O)c1ccccc1`, the inhibition constant (Ki) in experiment [1] is 1320 nM; in experiment [2] it was 2820 nM.
The corresponding values for `O=c1c2cc(O)c(O)c(O)c2nc(-c2ccccc2)n1Cc1ccccc1` are 959 nM and 1210 nM.
